Measured values: ChEMBL document CHEMBL3232756, “Synthesis and biological evaluation of N-dehydrodipeptidyl-N,N'-dicyclohexylurea analogs” (Eur J Med Chem, 2014)

Columns and labels:
[1] = system: Mus musculus; test: Acute toxicity in Swiss albino mouse assessed as mortality up to 1500 mg/kg, po; type: organism-based; set-up: dose 1500 mg/kg, route oral; conditions: in vivo
Procedure, shortened: (§1)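 Swiss albino mice (6–8 weeks, 25–30 g) were dosed orally at 500, 1000 or 1500 mg/kg, following OECD guidelines. Body weight, food and water intake, behavioural patterns and mortality were recorded and compared with a control group.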

[2] = system: Mus musculus; test: Acute toxicity in Swiss albino mouse assessed as gross behavioral changes up to 1500 mg/kg, po; type: organism-based; set-up: dose 1500 mg/kg, route oral; conditions: in vivo; procedure, shortened: as §1
[3] = system: Rattus norvegicus; test: Antiinflammatory activity in Wister rat assessed as inhibition of carrageenan-induced paw edema at 100 mg/kg, po administered 1 hr before carrageenan challenge measured after 3 hrs by plethysmograph analysis; type: functional
Procedure, shortened: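 Rats of either sex, 150–220 g, food withheld 4 h. Compound or diclofenac sodium 100 mg/kg p.o., or 0.5% sodium CMC at 10 ml/kg as vehicle control, given 1 h before 0.05 ml of 1% carrageenan subplantar into the right hind paw. Paw volume read by water-displacement plethysmograph at 0, 30, 60, 120 and 180 min. % edema inhibition = 100(1−Vt/Vc); n=5, control n=6; ANOVA/Dunnett.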

[4] = system: Mus musculus; test: Analgesic activity in Swiss albino mouse assessed as inhibition of acetic acid-induced writhing response at 100 mg/kg, po administered 1 hr before acetic acid challenge after 5 mins; type: functional
[5] = system: Bacillus subtilis; test: Antimicrobial activity against Bacillus subtilis MTCC 441 at 0.02 ml of 1 mg/ml after 24 hrs by cup plate method; type: functional; conditions: MTCC 441, 24 h, read-out: DIZ
Procedure, shortened: (§2)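 Cup-plate diffusion on Mueller-Hinton/nutrient agar swab-streaked with suspension, 6 mm cups bored. Each compound at 1 mg/ml in DMSO, 0.02 ml per cup; DMSO as solvent control. Amoxicillin for bacteria and fluconazole for fungi at 200 and 500 respectively as references. Incubation 37 °C for 24 h. Inhibition zone diameter in mm, triplicate, mean ± SD.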

[6] = system: Staphylococcus aureus; test: Antimicrobial activity against Staphylococcus aureus MTCC 96 at 0.02 ml of 1 mg/ml after 24 hrs by cup plate method; type: functional; conditions: MTCC 96, 24 h, read-out: DIZ; procedure, shortened: as §2
[7] = system: Pseudomonas aeruginosa; test: Antimicrobial activity against Pseudomonas aeruginosa MTCC 1688 at 0.02 ml of 1 mg/ml after 24 hrs by cup plate method; type: functional; conditions: MTCC 1688, 24 h, read-out: DIZ; procedure, shortened: as §2
[8] = system: Escherichia coli; test: Antimicrobial activity against Escherichia coli ESS 2231 at 0.02 ml of 1 mg/ml after 24 hrs by cup plate method; type: functional; conditions: ESS 2231, 24 h, read-out: DIZ; procedure, shortened: as §2
[9] = system: Aspergillus niger; test: Antimicrobial activity against Aspergillus niger MTCC 292 at 0.02 ml of 1 mg/ml after 24 hrs by cup plate method; type: functional; conditions: MTCC 292, 24 h, read-out: DIZ; procedure, shortened: as §2
[10] = system: Candida albicans; test: Antimicrobial activity against Candida albicans MTCC 227 at 0.02 ml of 1 mg/ml after 24 hrs by cup plate method; type: functional; conditions: MTCC 227, 24 h, read-out: DIZ; procedure, shortened: as §2
[11] = system: Radical scavenging activity; test: Antioxidant activity assessed as DPPH radical scavenging activity after 20 to 30 mins; type: functional
Procedure, shortened: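 Test solution (2 ml at 25, 50, 75, 100, 125) mixed with 2 ml ethanolic DPPH, held in the dark at ambient temperature 20–30 min, then A517 read against an ethanol blank. Tocopherol used as standard. % scavenging = (Acontrol−Atest)/Acontrol×100, run in triplicate. IC50 read graphically from the % scavenging versus concentration plot.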

[12] = Antioxidant activity assessed as hydroxyl radical scavenging activity after 15 mins; type: functional
Procedure, shortened: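 Deoxyribose degradation mix: 2-deoxy-2-ribose 2.8 mM, KH2PO4–KOH 20 mM pH 7.4, FeCl3, EDTA, H2O2 1.0 mM, ascorbic acid, plus compound in methanol. Incubated 1 h at 37 °C. A 0.5 ml aliquot taken with 1 ml 2.8% TCA and 1 ml 1% TBA, heated 90 °C for 15 min, cooled, A532 read. % inhibition against blank.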

[13] = system: Brain; test: Antioxidant activity against lipid peroxidation in Wister rat brain homogenates assessed as thiobarbituric acid reactive substance formation after 30 mins by spectrophotometer analysis; type: functional, tissue-based; conditions: 0.5 h
Procedure, shortened: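 Whole brain minus cerebellum from overnight-fasted rats of either sex, 200–220 g. Homogenized 10% w/v in 0.15 M KCl and spun at 800 rpm for 10 min. Reaction incubated 37 °C for 30 min, then TBA:TCA (1:1) and BHT added, heated 80 °C for 20 min, cooled, centrifuged, A532 read.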

[14] = Antioxidant activity assessed as trolox equivalents of cupric reducing antioxidant capacity after 30 mins; type: functional
Procedure, shortened: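 Mix of 1 ml CuCl2 (10 mM), 1 ml ethanolic neocuproine (7.5 mM), 1 ml ammonium acetate buffer (pH 7.0, 1 M), 1 ml compound or standard solution and 0.1 ml water, total 4.1 ml. A450 read after 30 min against reagent blank. TEAC = ε test/ε Trolox.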

| Compound | Activity [1] | Activity [2] | inhibition in vivo at 100 mg/kg [3] | inhibition in vivo at 100 mg/kg [4] | zone of inhibition at 1000 µg/mL [5] | zone of inhibition at 1000 µg/mL [6] | zone of inhibition at 1000 µg/mL [7] | zone of inhibition at 1000 µg/mL [8] | zone of inhibition at 1000 µg/mL [9] | zone of inhibition at 1000 µg/mL [10] | IC50 [11] | IC50 [12] | IC50 [13] | TEAC (Trolox equivalents) [14] |
| --- | --- | --- | --- | --- | --- | --- | --- | --- | --- | --- | --- | --- | --- | --- |
| O=C(NCC(=O)N(C(=O)NC1CCCCC1)C1CCCCC1)/C(=C\c1ccc(F)cc1)NC(=O)c1ccccc1 | Non-toxic | Non-toxic | 20.6% | 22% | 20.1 mm | 19.3 mm | 17.6 mm | 16.5 mm | 20.8 mm | 19.2 mm | 88.7 µM | 88.7 µM | 97.2 µM | 1.22 |
| COc1ccc(/C=C(/NC(=O)c2ccccc2)C(=O)NC(CS)C(=O)N(C(=O)NC2CCCCC2)C2CCCCC2)cc1 (stereo not given) | Non-toxic | Non-toxic | 31.5% | 36% | 20.1 mm | 19.2 mm | 17.7 mm | 16.4 mm | 20.3 mm | 19.8 mm | 88.7 µM | 97.2 µM | 127 µM | 2.91 |
| CC(C)c1ccc(/C=C(/NC(=O)c2ccccc2)C(=O)NCC(=O)N(C(=O)NC2CCCCC2)C2CCCCC2)cc1 | Non-toxic | Non-toxic | 26% | 47.4% | 18.4 mm | 16.4 mm | 17.3 mm | 18.1 mm | 21.2 mm | 13.1 mm | 61 µM | 60.4 µM | 60.4 µM | 1.19 |
| O=C(NC(CS)C(=O)N(C(=O)NC1CCCCC1)C1CCCCC1)/C(=C\c1ccc(F)cc1)NC(=O)c1ccccc1 (stereo not given) | Non-toxic | Non-toxic | 25% | 42% | 14.5 mm | 11.4 mm | 16.6 mm | 14.3 mm | 18.2 mm | 17.1 mm | 58.8 µM | 51 µM | 74.7 µM | 3.6 |
| COc1cc(/C=C(/NC(=O)c2ccccc2)C(=O)NC(CS)C(=O)N(C(=O)NC2CCCCC2)C2CCCCC2)ccc1O (stereo not given) | Non-toxic | Non-toxic | 38.4% | 48% | 20.2 mm | 22.1 mm | 20.8 mm | 24.6 mm | 19.3 mm | 20.4 mm | – | 92.8 µM | 81.6 µM | 3.6 |
| Cc1ccc(/C=C(/NC(=O)c2ccccc2)C(=O)NCC(=O)N(C(=O)NC2CCCCC2)C2CCCCC2)cc1 | Non-toxic | Non-toxic | 23.9% | 48.8% | 13.2 mm | 15.5 mm | 17.6 mm | 13.3 mm | 14.5 mm | 13.4 mm | 71.9 µM | 101 µM | 127 µM | 1.24 |
| COc1ccc(/C=C(/NC(=O)c2ccccc2)C(=O)NCC(=O)N(C(=O)NC2CCCCC2)C2CCCCC2)cc1 | Non-toxic | Non-toxic | 12% | 39.6% | 11.3 mm | 14.3 mm | 10.3 mm | 15.8 mm | 18.8 mm | 19.6 mm | 92.7 µM | 92.7 µM | 108 µM | 1.24 |
| O=C(O)Cc1ccccc1Nc1c(Cl)cccc1Cl [DICLOFENAC SODIUM] | – | – | 66.8% | – | – | – | – | – | – | – | – | – | – | – |
| O=C1O[C@H]([C@@H](O)CO)C(O)=C1O [ASCORBIC ACID] | – | – | – | – | – | – | – | – | – | – | – | 49.9 µM | – | 2.63 |
| CC(=O)Oc1ccccc1C(=O)O [ASPIRIN] | – | – | – | 63.1% | – | – | – | – | – | – | – | – | – | – |
| Cc1cc(C(C)(C)C)c(O)c(C(C)(C)C)c1 [BUTYLATED HYDROXYTOLUENE] | – | – | – | – | – | – | – | – | – | – | – | – | 57.8 µM | – |
| O=C(NCC(=O)N(C(=O)NC1CCCCC1)C1CCCCC1)/C(=C\c1ccc(Cl)cc1)NC(=O)c1ccccc1 | Non-toxic | Non-toxic | 15.2% | 27.6% | 13.5 mm | 11.8 mm | 9.2 mm | 16.3 mm | 13.5 mm | 12.7 mm | 83.7 µM | 83.7 µM | 96.8 µM | 0.93 |
| Cc1ccc(/C=C(/NC(=O)c2ccccc2)C(=O)NC(CS)C(=O)N(C(=O)NC2CCCCC2)C2CCCCC2)cc1 (stereo not given) | Non-toxic | Non-toxic | 35.5% | 41.2% | 15.8 mm | 16.8 mm | 18.4 mm | 22.7 mm | 15.4 mm | 14.2 mm | 84 µM | 66.3 µM | 113 µM | 2.36 |
